Shown are actives, neighbours in structure and some others; about 3.1% of the full set was active somewhere.
ERAP1 inh – inhibitors of human ERAP1 aminopeptidase; recombinant ERAP1, Leu-AMC fluorescence, 60 min; inhibition, % at 10.7 µM; 340,000 tested, 0.15% active;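 active means mean replicate inhibition of at least 30%, or all replicates individually reaching that 30% level; inactive means mean below 30% and not every replicate reaching it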
Ecoli rRNA inh – inhibitors of bacterial rRNA selective over humanized ribosomes | 350,000 tested, 1.6% active | AID 720706 | E. coli WT GFP vs humanized-ribosome RFP mutants, fluorescence, 24 h; stronger effect = lower value; DMSO median 0, no signal -100 | GFP signal change (wild-type ribosome), % (concentration not given with the values);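 active means significant combined selectivity score with lowered wild-type GFP, culture density cut under 30%, mutant RFP and density less affected; inactive means any of these conditions unmet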
SIRT5 block – inhibitors of human sirtuin-5 desuccinylase; Purified SirT5, succinyl-peptide AMC, trypsin-coupled fluorescence; inhibition, % at 15 µM; 330,000 tested, 1.1% active; AID 652115; in the data active means inhibition above about 15%
Target sequence (Q9NXA8 whole entry, looked up): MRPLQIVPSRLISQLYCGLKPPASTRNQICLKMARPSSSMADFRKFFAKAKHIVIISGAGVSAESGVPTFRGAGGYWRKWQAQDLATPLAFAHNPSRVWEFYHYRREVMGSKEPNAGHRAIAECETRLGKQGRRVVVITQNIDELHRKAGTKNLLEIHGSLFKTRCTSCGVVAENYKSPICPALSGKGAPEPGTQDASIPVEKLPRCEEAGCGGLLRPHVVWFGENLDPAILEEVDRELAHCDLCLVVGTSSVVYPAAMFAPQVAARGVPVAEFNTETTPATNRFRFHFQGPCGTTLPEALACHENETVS
F508del corr – correctors of CFTR F508del function in bronchial epithelial cells. CFBE cells, YFP halide quenching; stimulated with forskolin plus potentiator P3; % fluorescence drop versus neutral controls. activity (quench increase), % at 7.58 µM. 350,000 tested, 0.36% active;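 active means mean added fluorescence quench of at least 8% versus neutral control, with both replicates also reaching 8%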;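 further: cells transiently co-express mutant CFTR-F508del with the halide-sensitive YFP; corrector assay measuring rescue of mutant channel to the surface after 24 h compound exposure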
S100A4 inh HTS – S100A4-myosin IIA interaction inhibition; inhibition, % at 10.7 µM; S100A4/TAMRA-MyoIIA peptide fluorescence polarization; 360,000 tested, 0.14% active; P26447;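 active means mean inhibition of at least 70% across replicates, with every replicate also reaching that level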
Target sequence (P26447 whole entry, looked up): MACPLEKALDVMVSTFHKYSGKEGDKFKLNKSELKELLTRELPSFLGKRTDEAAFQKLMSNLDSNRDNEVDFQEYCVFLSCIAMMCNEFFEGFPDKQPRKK
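Test system – S100A4 monomer (human) · Compound – single-point compound testing · Schedule – 5 min incubation before reading · Probe or stimulus – TAMRA-labelled myosin IIA heavy-chain peptide probe, 5 nM · Benchmarks – neutral control DMSO, positive control TFP · Medium – Calcium-containing HEPES buffer, pH 7.2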
Hits are given with their value; – = inactive; · = not tested or not shown.

SMILES | ERAP1 inh | Ecoli rRNA inh | SIRT5 block | F508del corr | S100A4 inh HTS
C[C@H]1CN([C@@H](C)CO)C(=O)Cc2cc(NS(=O)(=O)c3cccs3)ccc2O[C@H]1CN(C)S(=O)(=O)c1ccc(Cl)cc1 | – | – | – | – | –
O=C(CSc1nc(C2CC2)nc2ccccc12)N1CCCCC1 | – | – | – | – | –
CC(C)(C)c1ccc(OC(=O)N2CCOCC2)cc1 | – | – | 16 | – | –
C[C@@H]1CCCCO[C@@H](CN(C)C(=O)Nc2ccc(C(F)(F)F)cc2)[C@H](C)CN([C@@H](C)CO)C(=O)c2cc(NC(=O)Nc3ccc4c(c3)OCO4)ccc2O1 | – | – | 15 | – | –
C=CCN1C(=O)N(c2ccc(F)cc2)C(=O)C1CC(=O)Nc1ccc(Cl)cc1 (stereo not given) | – | – | – | – | –
CC(C)CC#Cc1ccc2c(c1)O[C@H](CN(C)C(=O)c1ccccc1)[C@H](C)CN([C@H](C)CO)S2(=O)=O | – | – | 15 | – | –
Cc1cc(/C=C2\SC(=S)NC2=O)c(C)n1-c1ccccc1 | · | – | – | – | –
COc1cc(OC)c(C(=O)C=Cc2ccc(OC)c(OC)c2)c(OC)c1 | – | -11 | · | – | –
CC(CCc1ccccc1)NC(=O)CCC(=O)N1CCC(C(=O)O)CC1 (stereo not given) | – | – | – | – | –
COc1ccc2nc(SCC(=O)NCc3ccccc3)[nH]c2c1 | – | – | – | – | –
O=C(C[C@@H]1C[C@H]2c3cc(NC(=O)Nc4ccccc4F)ccc3O[C@H]2[C@H](CO)O1)NC1CCCCC1 | – | – | – | – | –
COCC(=O)N1CC[C@@H]2[C@H](CO)Nc3ccc(C#Cc4ccc(OC)cc4)cc3[C@@H]21 | – | – | – | – | –
COc1ccc(/C(N)=N/OC(=O)Cc2ccc(OC)c(OC)c2)cc1 | – | -26 | – | – | –
Cc1nc2cc(C(=O)O)ccc2n1-c1ccccc1 | – | – | – | – | –
O=C(NCc1ccccc1F)c1cc(=O)[nH]c2ccccc12 | – | – | – | – | –
CCS(=O)(=O)N1CC(=O)N2[C@H](C1)[C@@H](c1ccc(C#CCC(C)C)cc1)[C@@H]2CO | – | – | – | 10 | –
Cc1ccc(-c2cc(C(=O)N/N=C/c3c[nH]c4ccccc34)[nH]n2)cc1 | – | – | – | · | –
COC(=O)c1ccc(N)c(CS(=O)(=O)c2ccc(Cl)cc2)c1 | – | – | – | – | –
O=C(Cc1ccccc1)N1CC(=O)N2[C@H](C1)[C@@H](c1ccc(C#Cc3ccccc3)cc1)[C@@H]2CO | – | – | – | 8.0 | –
CCCCc1ccc(NC(=O)CSc2nc3ncccc3[nH]2)cc1 | – | -26 | – | – | –
Nc1ccc(C(=O)N/N=C/c2cn(Cc3ccccc3F)c3ccccc23)cc1 | – | – | – | – | –
CN1C(=O)c2cc(NC(=O)c3ccc(F)c(F)c3)ccc2OC[C@@H]2O[C@@H](CC(=O)N[C@H]3CCN(Cc4ccccc4)C3)CC[C@@H]21 | · | – | · | · | ·
Cc1ccc2[nH]c(C(=O)N/N=C/c3ccccc3C(=O)O)c(-c3ccccc3)c2c1 | – | – | – | – | –
O=C(O)[C@H]1[C@H](CO)[C@H]2Cn3c(ccc(/C=C/c4ccccc4)c3=O)[C@H]2N1C(=O)C1CCCC1 | – | – | – | – | –
CCCCC[C@@H](C)N1C[C@H](COCc2ccccc2)Oc2cc(N3CCC[C@@H]3CO)ccc2S1(=O)=O | – | – | 26.5 | – | –
SMILES | ERAP1 inh | Ecoli rRNA inh | SIRT5 block | F508del corr | S100A4 inh HTS
COc1cc(C(=O)NNC(=O)/C=C/c2ccccc2)cc(OC)c1OC | – | – | – | – | –
CC(=O)N1CCSc2ccc(S(=O)(=O)Nc3cccc(C)c3)cc21 | – | -23 | – | – | –
CCOc1ccccc1C1C2=C(COC2=O)Nc2cc3c(cc21)OCO3 (stereo not given) | – | -24 | – | – | –
O=C(O)C[C@H]1C[C@@H]2c3cc(NC(=O)CC4CC4)ccc3O[C@@H]2[C@H](CO)O1 | – | – | – | – | –
O=C(NCc1ccccn1)C1CCC(=O)N(Cc2ccc(Cl)cc2)C1 (stereo not given) | – | – | 37 | – | –
CCOC(=O)N/N=C/c1ccccc1OCc1ccc(Cl)cc1 | – | -25.1 | – | · | –
COc1ccc(S(=O)(=O)Nc2ccc3c(c2)C(=O)N([C@H](C)CO)C[C@H](C)[C@H](CN(C)S(=O)(=O)c2ccc(F)cc2)OCCCC[C@H](C)O3)cc1 | – | – | – | – | –
COc1ccc(S(=O)(=O)NNC(=O)C(=O)NNc2ccccn2)cc1 | – | -31 | – | – | –
Cc1onc(-c2c(Cl)cccc2Cl)c1C(O)c1ccccc1 (stereo not given) | – | – | – | – | –
CC(C)CC#Cc1ccc2c(c1)O[C@H](CN(C)C(=O)c1cccc(F)c1)[C@@H](C)CN([C@H](C)CO)S2(=O)=O | – | – | 22 | – | –
CC(C)CC#Cc1ccc2c(c1)O[C@H](CN(C)C(=O)c1cccc(F)c1)[C@@H](C)CN([C@@H](C)CO)S2(=O)=O | – | – | 18 | – | –
O=C(NCCN1CCCC(O)C1)c1cc(COc2ccc(F)cc2Cl)on1 (stereo not given) | – | – | 24 | – | –
C[C@H](CO)N1C[C@H](C)[C@@H](CN(C)C(=O)Nc2ccc3c(c2)OCO3)OCCCC[C@H](C)Oc2ccc(NC(=O)Nc3ccc(C(F)(F)F)cc3)cc2C1=O | – | – | – | – | –
C[C@@H]1CN([C@H](C)CO)C(=O)c2cccc(NC(=O)Nc3ccc4c(c3)OCO4)c2O[C@H]1CN(C)S(C)(=O)=O | – | – | – | – | –
CCOc1ccccc1NC(=O)COC(=O)C1CC(=O)N(c2c(C)cccc2C)C1 (stereo not given) | – | – | 19 | – | –
O=S1(=O)N[C@@H](Cc2ccccc2)COc2cccc(N3CCC[C@H]3CO)c21 | · | -27.2 | – | – | –
Cc1cccc(CNC(=O)Cn2ccc3cc(S(=O)(=O)N4CCCC4)ccc32)c1 | – | – | 16 | – | –
Nc1ncnc2[nH]c(=S)[nH]c12 | – | – | · | – | –
COc1ccccc1OCc1ccc(C(=O)NN)o1 | – | – | – | – | –
CCOC(=O)C1=C(C)N(CCCCCC(=O)O)C(=O)NC1c1cccc([N+](=O)[O-])c1 (stereo not given) | – | – | · | – | –
COCCNC(=O)C[C@H]1CC[C@H]2[C@@H](COc3ccc(NC(=O)c4cc(C)on4)cc3C(=O)N2C)O1 | – | – | – | – | –
COc1ccc(S(=O)(=O)N2CCCCN3[C@H](CO)[C@H](c4ccc(C#CC(C)C)cc4)[C@H]3C2)cc1 | – | – | 20 | – | –
